Data as given in ChEMBL document CHEMBL3244362, “Photoaffinity labeling of the angiotensin II receptor. 3. Receptor inactivation with photolabile hormone analogues” (J Med Chem, 1979).
Active and inactive are the calls of the source. The calls are words filed in the database; no cut-off is given here. Square brackets hold non-standard residues; d marks the D form. Peptide text beside a SMILES is read from it. Phe(4-NO2) = N[C@@H](Cc1ccc([N+](=O)[O-])cc1)C(=O)O; Phe(4-N3) = [N-]=[N+]=Nc1ccc(C[C@H](N)C(=O)O)cc1; Phe(4-N2+) = N#[N+]c1ccc(C[C@H](N)C(=O)O)cc1; Sar = CNCC(=O)O

Columns and labels:
[1] = organism: Oryctolagus cuniculus; assay: Intrinsic activity at angiotensin 2 receptor in albino New Zealand rabbit aorta in absence of UV light; type: tissue-based
How it was run: (§1)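 Rabbit aortic strips were suspended in Krebs solution at 37 °C, gassed with 95% O2/5% CO2, at 2.0 g tension, and equilibrated 60–90 min with bath changes every 10–15 min. Isometric contraction was recorded by force transducer in the dark. PD2 is the −log agonist concentration giving half-maximal contraction. pA2 is the −log antagonist concentration reducing a double agonist dose to a single-dose response. αE is intrinsic activity.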

[2] = organism: Oryctolagus cuniculus; assay: Agonist activity at angiotensin 2 receptor in albino New Zealand rabbit aorta in absence of UV light; type: tissue-based; how it was run: as §1
[3] = organism: Oryctolagus cuniculus; assay: Binding affinity to angiotensin 2 receptor in albino New Zealand rabbit aorta relative to [Sar1]AT in absence of UV light
[4] = organism: Oryctolagus cuniculus; assay: Inactivation of angiotensin 2 receptor in albino New Zealand rabbit aorta assessed as relaxation of angiotensin-induced contraction at 5 uM treated for 180 mins followed by UV light exposed for 10 mins relative to control in presence of noradrenaline; type: tissue-based; set-up: scale not given: the % may be the effect or the level left
How it was run: (§2)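 Strips in Krebs at 37 °C (95% O2/5% CO2, 2.0 g tension) received AT 0.2 μM at 60 and 120 min. The control agonist was noradrenaline for aorta and serotonin for stomach. At 180 min, peptide plus (4'amino)Phe 0.6 mM was added; after 5 min at maximal contraction, strips were UV-irradiated (365 nm black light) for 10 min and washed. AT response at 280 min was expressed as % of nonirradiated references. At least seven experiments; mean ± SE.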

[5] = organism: Oryctolagus cuniculus; assay: Inactivation of angiotensin 2 receptor in albino New Zealand rabbit aorta assessed as relaxation of angiotensin-induced contraction at 5 uM treated for 180 mins followed by UV light exposed for 10 mins relative to control in presence of [Leu8]-AT; type: tissue-based; set-up: scale not given: the % may be the effect or the level left
How it was run: (§3)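 Protection protocol: aortic strips in Krebs at 37 °C were given AT 0.2 μM at 60 and 120 min, then preincubated 15 min with [Leu8]AT 5 μM (final) before the photolabel plus (4'amino)Phe 0.6 mM. After 5 min at maximal contraction, strips were UV-irradiated 10 min and washed only after photolysis. Residual AT response at 280 min was expressed as % of nonirradiated, identically incubated references.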

[6] = organism: Oryctolagus cuniculus; assay: Inactivation of angiotensin 2 receptor in albino New Zealand rabbit aorta assessed as relaxation of angiotensin-induced contraction at 0.4 uM treated for 180 mins followed by UV light exposed for 10 mins relative to control in presence of noradrenaline; type: tissue-based; set-up: scale not given: the % may be the effect or the level left; how it was run: as §2
[7] = organism: Oryctolagus cuniculus; assay: Inactivation of angiotensin 2 receptor in albino New Zealand rabbit aorta assessed as relaxation of angiotensin-induced contraction at 0.2 uM treated for 180 mins followed by UV light exposed for 10 mins relative to control in presence of noradrenaline; type: tissue-based; set-up: scale not given: the % may be the effect or the level left; how it was run: as §2
[8] = organism: Oryctolagus cuniculus; assay: Inactivation of angiotensin 2 receptor in albino New Zealand rabbit aorta assessed as relaxation of angiotensin-induced contraction at 0.2 uM treated for 180 mins followed by UV light exposed for 10 mins relative to control in presence of [Leu8]-AT; type: tissue-based; set-up: scale not given: the % may be the effect or the level left; how it was run: as §3
[9] = organism: Oryctolagus cuniculus; assay: Inactivation of angiotensin 2 receptor in albino New Zealand rabbit aorta assessed as relaxation of angiotensin-induced contraction at 0.4 uM treated for 180 mins followed by UV light exposed for 10 mins relative to control in presence of [Leu8]-AT; type: tissue-based; set-up: scale not given: the % may be the effect or the level left; how it was run: as §3
[10] = biological target: T1, Angiotensin II receptor (Rattus norvegicus) (UniProt P29089+P25095+P35351); assay: Inactivation of angiotensin 2 receptor in Wistar rat aorta assessed as relaxation of angiotensin-induced contraction at 0.1 uM treated for 180 mins followed by UV light exposed for 10 mins relative to control in presence of noradrenaline; how it was run: as §2
[11] = organism: Oryctolagus cuniculus; assay: Inactivation of angiotensin 2 receptor in albino New Zealand rabbit aorta assessed as relaxation of angiotensin-induced contraction at 10 uM treated for 180 mins followed by UV light exposed for 10 mins relative to control in presence of noradrenaline; type: tissue-based; set-up: scale not given: the % may be the effect or the level left; how it was run: as §2
[12] = organism: Oryctolagus cuniculus; assay: Inactivation of angiotensin 2 receptor in albino New Zealand rabbit aorta assessed as relaxation of angiotensin-induced contraction at 10 uM treated for 180 mins followed by UV light exposed for 10 mins relative to control in presence of [Leu8]-AT; type: tissue-based; set-up: scale not given: the % may be the effect or the level left; how it was run: as §3
[13] = Antagonist activity at angiotensin 2 receptor in albino New Zealand rabbit aorta in absence of UV light; type: tissue-based, Oryctolagus cuniculus; how it was run: as §1
[14] = biological target: T1, Angiotensin II receptor (Rattus norvegicus); assay: Inactivation of angiotensin 2 receptor in Wistar rat stomach assessed as relaxation of angiotensin-induced contraction at 1 uM treated for 180 mins followed by UV light exposed for 10 mins relative to control in presence of serotonin; how it was run: as §2

Row | RBA [3] [%] | SMILES | Intrinsic activity [1] | pD2 [2] | Activity [11] [%] | further results
1 | 69 | CNCC(=O)N[C@@H](CCCNC(=N)N)C(=O)N[C@H](C(=O)N[C@@H](Cc1ccc(O)cc1)C(=O)N[C@H](C(=O)N[C@@H](Cc1cnc[nH]1)C(=O)N1CCC[C@H]1C(=O)N[C@@H](Cc1ccc([N+](=O)[O-])cc1)C(=O)O)C(C)C)C(C)C | 0.46 | 9.07 |  | Activity [6]: 95%
2 | 31 | CNCC(=O)N[C@@H](CCCNC(=N)N)C(=O)N[C@H](C(=O)N[C@@H](Cc1ccc(O)cc1)C(=O)N[C@H](C(=O)N[C@@H](Cc1cnc[nH]1)C(=O)N1CCC[C@H]1C(=O)N[C@@H](Cc1ccc(N=[N+]=[N-])cc1)C(=O)O)C(C)C)C(C)C | 1 | 8.72 |  | Activity [6]: 100%; Activity [9]: 103%; inhibition [10]: Active
3 | 1.3 | CNCC(=O)N[C@@H](CCCNC(=N)N)C(=O)N[C@H](C(=O)N[C@@H](Cc1ccc([N+]#N)cc1)C(=O)N[C@H](C(=O)N[C@@H](Cc1cnc[nH]1)C(=O)N1CCC[C@H]1C(=O)N[C@@H](Cc1ccc([N+]#N)cc1)C(=O)O)C(C)C)C(C)C (H-[Sar]RV[Phe(4-N2+)]VHP[Phe(4-N2+)]-OH) | 1 | 7.36 |  | 
4 | 13 | CNCC(=O)N[C@@H](CCCNC(=N)N)C(=O)N[C@H](C(=O)N[C@@H](Cc1ccc(O)cc1)C(=O)N[C@H](C(=O)N[C@@H](Cc1cnc[nH]1)C(=O)N1CCC[C@H]1C(=O)N[C@@H](Cc1ccc([N+]#N)cc1)C(=O)O)C(C)C)C(C)C | 1 | 8.33 |  | Activity [4]: 78%; Activity [5]: 72%

The remaining lines, values behind:

Row | SMILES | RBA [3] [%] | Intrinsic activity [1] | pD2 [2] | Activity [11] [%] | further results
5 | CNCC(=O)N[C@@H](CCCNC(=N)N)C(=O)N[C@H](C(=O)N[C@@H](Cc1ccc(N=[N+]=[N-])cc1)C(=O)N[C@H](C(=O)N[C@@H](Cc1cnc[nH]1)C(=O)N1CCC[C@H]1C(=O)N[C@@H](Cc1ccccc1)C(=O)O)C(C)C)C(C)C (H-[Sar]RV[Phe(4-N3)]VHPF-OH) | 0.26 | 0.75 | 6.65 |  | Activity [4]: 98%; Activity [5]: 64%
6 | CNCC(=O)N[C@@H](CCCNC(=N)N)C(=O)N[C@H](C(=O)N[C@@H](Cc1ccc(O)cc1)C(=O)N[C@H](C(=O)N[C@@H](Cc1cnc[nH]1)C(=O)N1CCC[C@H]1C(=O)N[C@@H](Cc1ccccc1)C(=O)O)C(C)C)C(C)C (H-[Sar]RVYVHPF-OH) |  | 1 | 9.23 |  | Activity [7]: 100%; Activity [8]: 100%
7 | CNCC(=O)N[C@@H](CCCNC(=N)N)C(=O)N[C@H](C(=O)N[C@@H](Cc1ccc([N+](=O)[O-])cc1)C(=O)N[C@H](C(=O)N[C@@H](Cc1cnc[nH]1)C(=O)N1CCC[C@H]1C(=O)N[C@@H](Cc1ccc([N+](=O)[O-])cc1)C(=O)O)C(C)C)C(C)C (H-[Sar]RV[Phe(4-NO2)]VHP[Phe(4-NO2)]-OH) | 0.06 | 0.5 | 6.02 | 99 | 
8 | CNCC(=O)N[C@@H](CCCNC(=N)N)C(=O)N[C@H](C(=O)N[C@@H](Cc1ccc(N=[N+]=[N-])cc1)C(=O)N[C@H](C(=O)N[C@@H](Cc1cnc[nH]1)C(=O)N1CCC[C@H]1C(=O)N[C@@H](Cc1ccc(N=[N+]=[N-])cc1)C(=O)O)C(C)C)C(C)C (H-[Sar]RV[Phe(4-N3)]VHP[Phe(4-N3)]-OH) | 0.07 | 0.8 | 6.12 | 100 | Activity [12]: 92%
9 | CNCC(=O)N[C@@H](CCCNC(=N)N)C(=O)N[C@H](C(=O)N[C@@H](Cc1ccc([N+]#N)cc1)C(=O)N[C@H](C(=O)N[C@@H](Cc1cnc[nH]1)C(=O)N1CCC[C@H]1C(=O)N[C@@H](Cc1ccccc1)C(=O)O)C(C)C)C(C)C (H-[Sar]RV[Phe(4-N2+)]VHPF-OH) | 0.66 | 1 | 7.05 |  | 
10 | CNCC(=O)N[C@@H](CCCNC(=N)N)C(=O)N[C@H](C(=O)N[C@@H](Cc1ccc([N+](=O)[O-])cc1)C(=O)N[C@H](C(=O)N[C@@H](Cc1cnc[nH]1)C(=O)N1CCC[C@H]1C(=O)N[C@@H](Cc1ccccc1)C(=O)O)C(C)C)C(C)C (H-[Sar]RV[Phe(4-NO2)]VHPF-OH) | 0 | 0 | < 5 | 105 | pA2 [13]: < 5; Activity [12]: 102%; inhibition [14]: inactive
